# TCR CD3 inh – inhibitors of human TCR-CD3 interaction, primary screen, biochemical, fluorescence, TAMRA-labeled TCR probe. 360,000 tested, 0.37% active. inhibition, % at 9.4 µM. AID 651800, 2012; in the data active = inhibition above about 19%;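 also: recombinant mutant TCR 2C K166C tagged with TAMRA read by polarization; 0% = receptor in buffer alone and 100% = receptor with positive control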
# GSTO1 counter – inhibitors of recombinant GSTO1, primary screen, counter-screen for RBBP9 inhibitor project, biochemical, fluorescence polarization; inhibition, % at 5.96 µM; 300,000 tested, 1.1% active; activity-based probe fluorescence polarization;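 active = inhibition above the campaign mean inhibition plus 3 SD, cut at about 35% in these data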;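 also: 0% = GSTO1-1 with DMSO and 100% = wells lacking GSTO1-1 enzyme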
# Target sequence (P78417 whole entry, looked up): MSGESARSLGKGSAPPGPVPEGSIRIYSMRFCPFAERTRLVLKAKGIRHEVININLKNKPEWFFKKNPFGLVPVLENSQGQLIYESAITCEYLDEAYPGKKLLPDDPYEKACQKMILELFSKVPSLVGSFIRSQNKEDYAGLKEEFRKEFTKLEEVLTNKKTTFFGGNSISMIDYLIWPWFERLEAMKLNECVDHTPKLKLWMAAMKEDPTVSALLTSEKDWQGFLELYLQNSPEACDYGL
# PAD4 FP inh – human PAD4 inhibitors, primary screen, biochemical, fluorescence polarization, 1536-well format; inhibition, % at 6.36 µM; recombinant PAD4, RCA probe fluorescence polarization; Protein-arginine deiminase type-4 (Homo sapiens), Q9UM07; 330,000 tested, 0.41% active;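 active = percent inhibition above a cutoff equal to the mean of all tested compounds plus 3 SD, cut at about 15% in these data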;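 also: 0% = PAD4 with RCA probe and DMSO and 100% = probe without PAD4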
# Apaf-1 inh – inhibitors of human Apaf-1 apoptosome, primary screen, biochemical, DEVD-Rh110 fluorescence, uHTS; Apoptotic protease-activating factor 1 (Homo sapiens), O14727; reconstituted apoptosome caspase-3 activity; inhibition, % at 20 µM; 330,000 tested, 0.71% active; active = inhibition of at least 40% at 20 µM;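 also: plate controls were DMSO wells for no effect and DEVD-CHO caspase inhibitor wells for full effect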
#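 Material: cell-free apoptosome with Apaf-1, procaspase-3 and caspase-9; Buffer or medium: Hepes pH 7.5 with detergent and BSA; Reagent: cytochrome c trigger plus (Z-DEVD)2-Rh110 caspase-3 substrate; Times: compound with Apaf-1, dATP, procaspase-3 30 min, then 50 min reaction, room temperature; Technique: Rh110 fluorescence intensity.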
# TDP2 inh – human TDP2 enzyme inhibitors, primary screen, biochemical, epi absorbance, recombinant enzyme | T5PNP hydrolysis, p-nitrophenol absorbance 415 nm | inhibition, % at 12.8 µM | 370,000 tested, 0.34% active;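 active = inhibition above the mean of all tested compounds plus 3 SD, set per campaign, cut at about 25% in these data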;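 also: 0% = DMSO with enzyme and 100% = buffer with substrate but no TDP2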
#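 Material: recombinant human TDP2; quantity: TDP2 enzyme at 120 nM final; medium: Tris-HCl pH 7.5 with MgCl2; compound: single concentration, 12.8 µM nominal, with 1% DMSO; incubation: 2 h enzyme incubation at 37 °C; signal: epi absorbance; measure: percent inhibition; benchmarks: high control without enzyme, low control DMSO plus TDP2; repeats: singlicate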
# SIAE inh – human SIAE inhibitors, primary screen, biochemical, fluorescence polarization, FP-Rh probe, 1536-well HTS. Sialate O-acetylesterase (Homo sapiens), Q9HAT2. 370,000 tested, 0.69% active. inhibition, % at 9.66 µM. SIAE FP-Rh probe binding;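 active = inhibition above a cutoff: mean of compounds within the control limits plus 3 SD of those, cut at about 17% in these data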;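 also: 0% = plate median of compound wells and 100% = probe without SIAE protein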
# Target sequence (Q9HAT2 whole entry, looked up): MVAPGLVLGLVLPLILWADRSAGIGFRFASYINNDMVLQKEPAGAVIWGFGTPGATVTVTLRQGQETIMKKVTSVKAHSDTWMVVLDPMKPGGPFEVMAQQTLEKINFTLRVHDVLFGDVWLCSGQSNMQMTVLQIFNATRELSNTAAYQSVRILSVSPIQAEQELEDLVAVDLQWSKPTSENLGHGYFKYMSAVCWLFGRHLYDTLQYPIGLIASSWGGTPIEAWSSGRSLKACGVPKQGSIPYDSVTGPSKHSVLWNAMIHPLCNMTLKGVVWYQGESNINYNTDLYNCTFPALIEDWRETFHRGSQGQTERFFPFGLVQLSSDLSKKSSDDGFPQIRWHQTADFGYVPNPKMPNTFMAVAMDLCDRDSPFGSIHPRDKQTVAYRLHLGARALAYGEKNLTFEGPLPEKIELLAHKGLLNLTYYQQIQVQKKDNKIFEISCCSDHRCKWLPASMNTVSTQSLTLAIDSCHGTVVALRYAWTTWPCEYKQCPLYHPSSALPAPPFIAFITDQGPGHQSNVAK
# GSTO1 inh conf – GSTO1 inhibitor hit confirmation, counter-screen for RBBP9 inhibitor project, biochemical, fluorescence polarization, triplicate; shares compounds with GSTO1 counter; recombinant GSTO1, probe fluorescence polarization; inhibition, % at 5.96 µM; 2,400 tested, 54% active; AID 2176, 2009;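 active = inhibition above the primary screen's cutoff, its mean inhibition plus 3 SD, cut at about 35% in these data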;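 also: loss of polarization as inhibitors block binding of rhodamine sulfonate ester activity probe; 0% = GSTO1 with DMSO and 100% = wells lacking GSTO1 enzyme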
# GSTO1 recomb ABPP – inhibitors of purified human GSTO1, late-stage follow-up, biochemical, gel ABPP, SE-Rh probe, percent inhibition | AID 463110, 2010 | recombinant GSTO1, gel ABPP SE-Rh probe fluorescence | 130 tested, 30% active | shares compounds with GSTO1 counter | inhibition, % at 1 µM;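 active = inhibition of the enzyme GSTO1 above about 75%, limit read from the data; inactive = inhibition below that limit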
# PAD4 FP conf – human PAD4 inhibitors, confirmation, biochemical, fluorescence polarization; recombinant PAD4, RCA probe fluorescence polarization; AID 488796, 2010; shares compounds with PAD4 FP inh; inhibition, % at 6.36 µM; 1,200 tested, 28% active;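 active = mean inhibition across replicates above the hit cutoff set by the earlier primary screen, cut at about 15% in these data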;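 also: inhibitors block active-site labeling by the probe so polarization falls; 0% = PAD4 with probe and DMSO and 100% = probe without PAD4 enzyme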
# Apaf-1 inh conf – Apaf-1 inhibitors, single-dose retest, confirmation, biochemical, fluorescence, DEVD-Rh110, 20 µM; AID 504614, 2011; reconstituted apoptosome, caspase-3 DEVD-Rh110 fluorescence; inhibition, % at 20 µM; 1,800 tested, 25% active; shares compounds with Apaf-1 inh;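 active = mean inhibition of at least 40% at 20 µM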;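 also: plate controls were DMSO wells for no effect and DEVD-CHO caspase inhibitor control wells for full effect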
# Rh110 quench – Rh110 fluorescence interference by putative Apaf-1 inhibitors, confirmation, artefact control for Apaf-1 inhibitor project, biochemical, 20 µM; shares compounds with Apaf-1 inh; quenched caspase reaction; activation (fluorescence interference), % at 20 µM; 1,800 tested, under 10 active; AID 504615, 2011;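 active = signal rise of 40% or more at 20 µM, treated as a fluorescence artifact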
# Apaf1 inh interf – fluorescence interference of Apaf-1 inhibitor hits, dose response, artefact control for Apaf-1 inhibitor project | shares compounds with Apaf-1 inh | fluorescence interference counterscreen, Apaf-1 assay format | IC50, µM | 460 tested, under 10 active | AID 588538, 2011; call rule not given here
# * hit, by the source's call; . = no result shown. Shown are actives, neighbours in structure and some others; about 2.4% of the full set was active somewhere.
SMILES,TCR CD3 inh,GSTO1 counter,PAD4 FP inh,Apaf-1 inh,TDP2 inh,SIAE inh,GSTO1 inh conf,Apaf-1 inh conf,Rh110 quench,others
CC(C)C(NC(=O)c1ccccc1)C(=O)NC1CCCc2ccccc21 (stereo not drawn),-0.4,.,-1.8,-0.2,0.2,-7.5,.,.,.,
CC(C)(C)N1C(=O)Cc2c1nc(N)c1c(N)nc(N3CCCCC3CO)c(C#N)c21 (stereo not drawn),.,90.7*,9.8,98.7*,.,.,88.3*,21.1,2.7,
COCCn1c(N)c(C(=O)OCc2ccccc2)c2nc3ccccc3nc21,2.9,70.0*,5.3,94.5*,13.6,-3.3,57.6*,7.8,1.1,
N#CC(c1nc2ccccc2nc1N1CCCC1)S(=O)(=O)c1ccccc1 (stereo not drawn),5.8,53.2*,-7.7,63.8*,0.8,6.4,56.2*,13.3,2.7,
CSc1ncc(CNc2cc([N+](=O)[O-])ccc2C)c(N)n1,8.5,-2.2,-6.2,-0.5,-1.8,-0.8,.,.,.,
Cc1ccc(C)c(S(=O)(=O)C(C#N)c2nc3ccccc3nc2N2CCCC2)c1 (stereo not drawn),2.4,66.0*,1.1,87.4*,8.1,12.1,31.0,11.7,0.5,
O=C(COC(=O)c1ccc([N+](=O)[O-])s1)NCCc1ccccc1,.,.,3.9,32.7,.,.,.,.,.,
O=C1C(c2ccccc2)=[N+]([O-])c2ccccc21,-1.2,63.9*,-12.4,85.3*,10.7,-0.7,48.2*,87.3*,1.5,Apaf1 inh interf=>100
CCOC(=O)C1=C(C)N=c2s/c(=C/c3ccc(OCC(=O)O)cc3)c(=O)n2C1c1cc(OC)c(OC)c(OC)c1 (stereo not drawn),-1.0,-4.2,25.0*,10.0,-8.6,1.3,.,.,.,PAD4 FP conf=4.2
CC1(OC(=O)C2CCCC2)C(=O)C=C2C=C(c3ccsc3)N(CCCCO)C=C2C1=O (stereo not drawn),-0.8,44.5*,-9.0,54.2*,22.1,7.5,6.2,35.6,0.3,
CC[n+]1c(C)sc2cc(OC)ccc21,2.1,11.0,17.1*,-3.1,-1.5,5.3,.,.,.,PAD4 FP conf=12.6
Oc1ccc(/C=N/N2CCCCC2)c(O)c1O,7.3,46.3*,-11.3,69.6*,-11.2,5.7,13.6,18.8,2.9,
O=C(O)c1cccc(NC2=C(n3nnc4ccccc43)C(=O)c3ccccc3C2=O)c1,1.5,62.3*,5.5,58.2*,22.1,4.5,44.9*,64.4*,7.0,Apaf1 inh interf=>100
O=C(COC(=O)c1ccc([N+](=O)[O-])s1)c1ccc[nH]1,1.0,.,25.2*,33.4,35.1*,1.3,.,.,.,PAD4 FP conf=2.4
Cn1c(=O)[nH]c(=O)c2[nH]c(CO)nc21,4.4,.,.,.,-9.4,0.1,.,.,.,
CNCCNC[C@H](Cc1cccc2ccccc12)NCCc1ccccc1,7.0,.,3.8,29.7,-12.3,3.7,.,.,.,
Cc1ccc2c(c1)c(=O)c1c3n2CCN(C(=O)CCl)C3CC1 (stereo not drawn),2.1,65.8*,30.0*,63.6*,21.1,6.0,79.8*,18.4,-7.0,GSTO1 recomb ABPP=63.0;PAD4 FP conf=-0.8
Cc1cc(NS(=O)(=O)c2ccc(NC(=O)c3ccc([N+](=O)[O-])s3)cc2)nc(C)n1,3.5,.,-7.9,20.8,11.1,0.0,.,.,.,
CCCCCc1cc(=O)oc2c(C(CCN3CCCCC3)c3ccc(OC)cc3)c(OC)cc(OC)c12 (stereo not drawn),6.2,-2.7,-3.5,38.2,-0.2,3.8,.,.,.,
COc1ccc(NC(=O)CSc2nnc(C3CCCCC3)n2-c2ccccc2)cc1,-2.8,-9.9,-1.6,16.9,5.3,6.5,.,.,.,
N#CCC(=O)Nc1ccc(C(=O)OCC(=O)Nc2cccc3ccccc23)cc1,-0.7,.,.,.,-6.4,-16.0,.,.,.,
COc1ccc(OC)c(Nc2nnc(C)c(=O)[nH]2)c1,0.2,3.3,0.5,5.9,-5.5,11.7,.,.,.,
CCOC(=O)[C@H]1[C@H]2COc3cc(OC)ccc3[C@@H]2N2C(=O)c3cc(OC)ccc3NC(=O)[C@@]12C,3.0,2.2,-1.3,4.9,-3.4,-4.3,.,.,.,
CC(C)=CCc1c(O)cc2c(c1O)C(=O)CC(c1ccccc1)O2 (stereo not drawn),-0.6,-6.8,1.4,-4.7,-13.5,-8.2,.,.,.,
Oc1c(C=C2N=c3ccccc3=N2)sc(=S)n1C1CCCC1,1.0,-1.6,-1.8,3.2,1.7,-1.4,.,.,.,
Nc1nnc2c(n1)CCCC2,1.5,66.8*,8.8,82.8*,20.8,-1.1,10.1,72.0*,-26.7,Apaf1 inh interf=>100
COCCNC(=O)c1c(N)n(CCC2=CCCCC2)c2nc3ccccc3nc12,7.5,42.0*,-11.2,63.3*,-4.9,5.4,3.7,34.0,15.0,
COc1ccc(Sc2ccccc2CN(C)C)cc1OC,9.7,9.7,1.6,5.0,-2.9,2.6,.,.,.,
COc1ccc(Cn2c(=O)sc3ccccc32)cc1,-1.6,9.6,1.3,-2.2,-4.8,-5.5,.,.,.,
CCOc1ccc2nc(SCC(=O)NC3CCCc4ccccc43)sc2c1 (stereo not drawn),1.2,-5.5,-4.7,10.6,-0.9,-1.0,.,.,.,

# From PubChem
